Data as given in ChEMBL document CHEMBL1926500, “Design, synthesis, biological evaluation and molecular modeling of 1,3,4-oxadiazoline analogs of combretastatin-A4 as novel antitubulin agents” (Bioorg Med Chem, 2012).

Tests used:
[1] = Inhibition of bovine brain tubulin polymerization after 20 mins by turbidimetry; design: species or system Bos taurus
In short: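 Bovine brain tubulin, purified in-house, used at 10 μM in glutamate buffer and preincubated with varying compound concentrations at 30 °C, then cooled to 0 °C. GTP added, mixtures warmed to 30 °C in a recording spectrophotometer, and assembly followed turbidimetrically. IC50 is the concentration inhibiting extent of assembly by 50% after 20 min.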

HepG2 = experiment: Antiproliferative activity against human HepG2 cells after 48 hrs by MTT assay; format: functional, cell-based; conditions: HepG2, 48 h
In short: (§1)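 Cells grown to log phase in RPMI 1640 with 10% FBS, seeded at 2×10^4 cells/mL, then left 24 h at 37 °C, 5% CO2 before dosing at pre-set concentrations. […] After 48 h exposure, MTT (2.5 mg/mL in PBS) was added for 4 h, then SDS/isobutyl alcohol/HCl extraction overnight at 37 °C, and OD read at 570 nm. Triplicate wells per concentration; each assay run at least three times; IC50 derived.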

MCF7 = experiment: Antiproliferative activity against human MCF7 cells after 48 hrs by MTT assay; format: functional, cell-based; conditions: MCF7, 48 h; in short: as §1
B16-F10 [2] = experiment: Antiproliferative activity against mouse B16F10 cells after 48 hrs by MTT assay; format: functional, cell-based; conditions: B16-F10, 48 h; in short: as §1
B16-F10 [3] = experiment: Cell cycle arrest in mouse B16F10 cells assessed as accumulation at Go/G1 phase at 2 ug/ml after 24 hrs by flow cytometry analysis (reference value: 70.4 %); format: functional
B16-F10 [4] = experiment: Cell cycle arrest in mouse B16F10 cells assessed as accumulation at S phase at 2 ug/ml after 24 hrs by flow cytometry analysis (reference value: 9.97 %); format: functional
B16-F10 [5] = experiment: Cell cycle arrest in mouse B16F10 cells assessed as accumulation at G2/M phase at 2 ug/ml after 24 hrs by flow cytometry analysis (reference value: 17.67 %); format: functional
B16-F10 [6] = experiment: Cell cycle arrest in mouse B16F10 cells assessed as accumulation at S phase at 1 ug/ml after 24 hrs by flow cytometry analysis (reference value: 9.97 %); format: functional
B16-F10 [7] = experiment: Cell cycle arrest in mouse B16F10 cells assessed as accumulation at G2/M phase at 1 ug/ml after 24 hrs by flow cytometry analysis (reference value: 17.67 %); format: functional

| Compound | IC50 [1] | pIC50 [1] | IC50 (HepG2) | IC50 (MCF7) | IC50 (B16-F10 [2]) | Activity (B16-F10 [3]) | Activity (B16-F10 [4]) | Activity (B16-F10 [5]) | Activity (B16-F10 [6]) | Activity (B16-F10 [7]) |
| --- | --- | --- | --- | --- | --- | --- | --- | --- | --- | --- |
| COc1ccc(C2OC(c3ccc4ccccc4c3)=NN2C(C)=O)cc1 (centres undefined) | 105 µM | 3.51 | 3.6 µM | 7.35 µM | 6.86 µM |  |  |  |  |  |
| CC(=O)N1N=C(c2ccc3ccccc3c2)OC1c1ccncc1 (centres undefined) | 22.8 µM | 4.14 | 2.17 µM | 2.56 µM | 2.97 µM |  |  |  |  |  |
| CC(=O)N1N=C(c2ccc3ccccc3c2)OC1c1ccc2ccccc2c1 (centres undefined) | 4.3 µM | 4.93 | 0.85 µM | 1.01 µM | 1.56 µM | 1.72% | 2.04% | 77.18% |  |  |
| COc1ccc(/C=C\c2cc(OC)c(OC)c(OC)c2)cc1O [COMBRETASTATIN A4] | 2.9 µM |  | 0.54 µM | 0.48 µM | 0.75 µM |  |  |  |  |  |
| CC(=O)N1N=C(c2ccc3ccccc3c2)OC1c1ccc(F)cc1 (centres undefined) | 28.1 µM | 4.07 | 1.82 µM | 3.02 µM | 4.65 µM |  |  |  |  |  |
| CC(=O)N1N=C(c2ccc3ccccc3c2)OC1c1ccccc1[N+](=O)[O-] (centres undefined) | 140 µM | 3.4 | 12.3 µM | 18.2 µM | 9.01 µM |  |  |  |  |  |
| CC(=O)N1N=C(c2ccc3ccccc3c2)OC1c1ccsc1 (centres undefined) | 51.9 µM | 3.79 | 6.82 µM | 7.98 µM | 8.56 µM |  |  |  |  |  |
| CC(=O)N1N=C(c2ccc3ccccc3c2)OC1c1cccc(Br)c1 (centres undefined) | 19.4 µM | 4.3 | 1.68 µM | 2.34 µM | 2.36 µM |  |  |  |  |  |
| CC(=O)N1N=C(c2ccc3ccccc3c2)OC1c1ccccn1 (centres undefined) | 53.8 µM | 3.77 | 5.26 µM | 6.02 µM | 7.18 µM |  |  |  |  |  |
| CC(=O)N1N=C(c2ccc3ccccc3c2)OC1c1ccccc1Cl (centres undefined) | 51.4 µM | 3.83 | 4.32 µM | 2.36 µM | 4.93 µM |  |  |  |  |  |
| COc1cc2c(c(OC)c1OC)-c1ccc(OC)c(=O)cc1[C@@H](NC(C)=O)CC2 [COLCHICINE] |  |  |  |  |  |  |  |  | 2.43% | 75.24% |
| CC(=O)N1N=C(c2ccc3ccccc3c2)OC1c1ccc(Br)cc1 (centres undefined) | 33.8 µM | 4.06 | 2.08 µM | 5.07 µM | 4.68 µM |  |  |  |  |  |
| CC(=O)N1N=C(c2ccc3ccccc3c2)OC1c1ccc(OCc2ccccc2)cc1 (centres undefined) | 58.2 µM | 3.86 | 3.38 µM | 5.49 µM | 8.08 µM |  |  |  |  |  |
| CC(=O)N1N=C(c2ccc3ccccc3c2)OC1c1cccnc1 (centres undefined) | 20.1 µM | 4.19 | 2.86 µM | 2.61 µM | 3.06 µM |  |  |  |  |  |

Continued by falling IC50 [1], values first:

| IC50 [1] | pIC50 [1] | IC50 (HepG2) | IC50 (MCF7) | IC50 (B16-F10 [2]) | Compound | Activity (B16-F10 [3]) | Activity (B16-F10 [4]) | Activity (B16-F10 [5]) | Activity (B16-F10 [6]) | Activity (B16-F10 [7]) |
| --- | --- | --- | --- | --- | --- | --- | --- | --- | --- | --- |
| 103 µM | 3.54 | 8.1 µM | 7.59 µM | 9.32 µM | CC(=O)N1N=C(c2ccc3ccccc3c2)OC1c1ccc([N+](=O)[O-])cc1 (centres undefined) |  |  |  |  |  |
| 51.5 µM | 3.88 | 3.98 µM | 5.49 µM | 6.98 µM | CC(=O)N1N=C(c2ccc3ccccc3c2)OC1c1ccccc1Br (centres undefined) |  |  |  |  |  |
| 48.1 µM | 3.84 | 3.36 µM | 3.44 µM | 6.05 µM | CC(=O)N1N=C(c2ccc3ccccc3c2)OC1c1ccccc1F (centres undefined) |  |  |  |  |  |
| 30.5 µM | 4.03 | 2.26 µM | 2.9 µM | 3.85 µM | CC(=O)N1N=C(c2ccc3ccccc3c2)OC1c1ccc(C)cc1 (centres undefined) |  |  |  |  |  |
| 27.1 µM | 4.08 | 1.84 µM | 2.12 µM | 2.58 µM | CC(=O)N1N=C(c2ccc3ccccc3c2)OC1c1ccccc1O (centres undefined) |  |  |  |  |  |
| 21.2 µM | 4.17 | 2.11 µM | 2.43 µM | 2.57 µM | CC(=O)N1N=C(c2ccc3ccccc3c2)OC1c1ccccc1 (centres undefined) |  |  |  |  |  |
| 12.7 µM | 4.44 | 1.88 µM | 2.63 µM | 2.48 µM | CC(=O)N1N=C(c2ccc3ccccc3c2)OC1c1ccc(Cl)cc1 (centres undefined) |  |  |  |  |  |
| 9.2 µM | 4.55 | 1.86 µM | 1.98 µM | 1.61 µM | CC(=O)N1N=C(c2ccc3ccccc3c2)OC1c1cccc(F)c1 (centres undefined) |  |  |  |  |  |
